Assay results taken from ChEMBL document CHEMBL1145946, “Novel lavendamycin analogues as potent HIV-reverse transcriptase inhibitors: synthesis and evaluation of anti-reverse transcriptase activity of amide and ester analogues of lavendamycin” (J Med Chem, 2003).

Legend:
[1] = target: Human immunodeficiency virus type 1 reverse transcriptase (Human immunodeficiency virus 1, UniProt Q72547); assay: Inhibitory activity against HIV-reverse transcriptase (HIV-RT)
[2] = organism: Mus musculus; assay: Cellular cytotoxicity in normal mouse spleen stimulated with concanavalin A; assay type: functional
Procedure, shortened: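 Normal murine spleen cells at 2.5 × 10^6 or 5 × 10^6 cells/mL in complete RPMI 1640 with 10% FCS, stimulated with ConA 2.5 µg/mL. Analogue range added in triplicate, incubated 48 h at 37 °C, 5% CO2. MTT then added for 4-6 h, formazan dissolved in acidified 2-propanol, OD at 600 nm. CC50 by linear interpolation against untreated controls.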

[3] = test system: H9; assay: Cellular cytotoxicity against human lymphocytic cell lines H-9.; assay type: functional
Procedure, shortened: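 H-9 and CCRF-CEM human lymphocytic lines subcultured in complete RPMI 1640 with 10% FCS, without ConA or β-mercaptoethanol, at 6.25 × 10^5 and 2 × 10^6 cells/mL. Triplicate wells given a range of analogue concentrations at 37 °C, 5% CO2 for 48 h, then MTT 4-6 h, read at 600 nm. CC50 by linear interpolation versus untreated cells; data from both lines pooled.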

| SMILES | IC50 [1] [µM] | CC50 [2] [µM] | CC50 [3] [µM] |
| --- | --- | --- | --- |
| CC(=O)NC1=CC(=O)c2ccc(-c3[nH]c(C(N)=O)cc4c5ccccc5nc3-4)nc2C1=O | 12.7 | 50 | 95 |
| CC(=O)NC1=CC(=O)c2ccc(-c3[nH]c(C(=O)OCCOP(=O)(O)O)cc4c5ccccc5nc3-4)nc2C1=O | 3 | 29 | 27 |
| CCCCOC(=O)c1cc2c([nH]c3ccccc32)c(-c2ccc3c(n2)C(=O)C(NC(=O)CCC)=CC3=O)n1 [LAV12] | 5.8 | 81 | 50 |

Further lines, with some results ahead:

| IC50 [1] [µM] | SMILES | CC50 [2] [µM] | CC50 [3] [µM] |
| --- | --- | --- | --- |
| 13.3 | CC(=O)NC1=CC(=O)c2ccc(-c3[nH]c(C(=O)O)cc4c5ccccc5nc3-4)nc2C1=O | 47 | 81 |
| 15.1 | COC(=O)c1[nH]c(-c2ccc3c(n2)C(=O)C(NC(C)=O)=CC3=O)c2nc3ccccc3c-2c1C | 62 | 31 |
